Assay results reported in ChEMBL document CHEMBL1138089, “Cell permeation of a Trypanosoma brucei aldolase inhibitor: evaluation of different enzyme-labile phosphate protecting groups” (Bioorg Med Chem Lett, 2006).

Each molecule was assayed on Trypanosoma brucei (assay: Inhibitory activity against Trypanosoma brucei).
Type: functional, organism-based
Procedure, shortened: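 Parasites cultured free in serum-containing medium without macrophages; prodrugs tested in vitro against the cultures.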

SMILES	IC50 [µM]
CC(C)(C)C(=O)SCCOP(=O)(OCCSC(=O)C(C)(C)C)Oc1ccc(O)c(C=O)c1	16
CC(=O)OCCSSCCOP(=O)(OCCSSCCOC(C)=O)Oc1ccc(O)c(C=O)c1	> 50
CC(C)(C)C(=O)OCOP(=O)(OCOC(=O)C(C)(C)C)Oc1ccc(O)c(C=O)c1	20
O=Cc1cc(OP(=O)(O)O)ccc1O	> 50
CC(=O)Oc1ccccc1CCC(=O)OCOP(=O)(OCOC(=O)CCc1ccccc1OC(C)=O)Oc1ccc(O)c(C=O)c1	> 50

What follows are molecules tested on Trypanosoma cruzi (assay: Inhibitory activity against Trypanosoma cruzi).
Type: functional, organism-based
Procedure, shortened: (§1)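 Parasites grown inside host macrophages in serum-containing medium, so compounds must cross the macrophage and parasite membranes; tested in vitro.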

SMILES	IC50 [µM]
CC(C)(C)C(=O)SCCOP(=O)(OCCSC(=O)C(C)(C)C)Oc1ccc(O)c(C=O)c1	15
CC(=O)OCCSSCCOP(=O)(OCCSSCCOC(C)=O)Oc1ccc(O)c(C=O)c1	> 50
CC(C)(C)C(=O)OCOP(=O)(OCOC(=O)C(C)(C)C)Oc1ccc(O)c(C=O)c1	> 50
O=Cc1cc(OP(=O)(O)O)ccc1O	> 50
CC(=O)Oc1ccccc1CCC(=O)OCOP(=O)(OCOC(=O)CCc1ccccc1OC(C)=O)Oc1ccc(O)c(C=O)c1	> 50

These molecules were tested on Leishmania infantum (assay: Inhibitory activity against Leishmania […]).
Type: functional, organism-based
Procedure, shortened: as §1

SMILES	IC50 [µM]
CC(C)(C)C(=O)SCCOP(=O)(OCCSC(=O)C(C)(C)C)Oc1ccc(O)c(C=O)c1	25
CC(=O)OCCSSCCOP(=O)(OCCSSCCOC(C)=O)Oc1ccc(O)c(C=O)c1	> 50
CC(C)(C)C(=O)OCOP(=O)(OCOC(=O)C(C)(C)C)Oc1ccc(O)c(C=O)c1	> 50
O=Cc1cc(OP(=O)(O)O)ccc1O	> 50
CC(=O)Oc1ccccc1CCC(=O)OCOP(=O)(OCOC(=O)CCc1ccccc1OC(C)=O)Oc1ccc(O)c(C=O)c1	> 50

The molecules below were run on Plasmodium falciparum (assay: Inhibitory activity against Plasmodium falciparum).
Type: functional, organism-based

SMILES	IC50 [µM]
CC(C)(C)C(=O)SCCOP(=O)(OCCSC(=O)C(C)(C)C)Oc1ccc(O)c(C=O)c1	12
CC(=O)OCCSSCCOP(=O)(OCCSSCCOC(C)=O)Oc1ccc(O)c(C=O)c1	> 50
CC(C)(C)C(=O)OCOP(=O)(OCOC(=O)C(C)(C)C)Oc1ccc(O)c(C=O)c1	> 50
O=Cc1cc(OP(=O)(O)O)ccc1O	> 50
CC(=O)Oc1ccccc1CCC(=O)OCOP(=O)(OCOC(=O)CCc1ccccc1OC(C)=O)Oc1ccc(O)c(C=O)c1	> 50

These molecules were tested on MRC5 (assay: Cytotoxicity against human MRC5 cells).
Type: functional, cell-based

SMILES	IC50 [µM]
CC(C)(C)C(=O)SCCOP(=O)(OCCSC(=O)C(C)(C)C)Oc1ccc(O)c(C=O)c1	6
CC(=O)OCCSSCCOP(=O)(OCCSSCCOC(C)=O)Oc1ccc(O)c(C=O)c1	> 50
CC(C)(C)C(=O)OCOP(=O)(OCOC(=O)C(C)(C)C)Oc1ccc(O)c(C=O)c1	> 50
O=Cc1cc(OP(=O)(O)O)ccc1O	> 50
CC(=O)Oc1ccccc1CCC(=O)OCOP(=O)(OCOC(=O)CCc1ccccc1OC(C)=O)Oc1ccc(O)c(C=O)c1	> 50
